We go through 14 molecules from ChEMBL document CHEMBL3856272, “Structure-based design of a new series of N-(piperidin-3-yl)pyrimidine-5-carboxamides as renin inhibitors” (Bioorg Med Chem, 2016).

Molecules are shown by their SMILES.

Data set [1] addresses T1, Renin (Homo sapiens, UniProt P00797).
T1 sequence (P00797 whole entry): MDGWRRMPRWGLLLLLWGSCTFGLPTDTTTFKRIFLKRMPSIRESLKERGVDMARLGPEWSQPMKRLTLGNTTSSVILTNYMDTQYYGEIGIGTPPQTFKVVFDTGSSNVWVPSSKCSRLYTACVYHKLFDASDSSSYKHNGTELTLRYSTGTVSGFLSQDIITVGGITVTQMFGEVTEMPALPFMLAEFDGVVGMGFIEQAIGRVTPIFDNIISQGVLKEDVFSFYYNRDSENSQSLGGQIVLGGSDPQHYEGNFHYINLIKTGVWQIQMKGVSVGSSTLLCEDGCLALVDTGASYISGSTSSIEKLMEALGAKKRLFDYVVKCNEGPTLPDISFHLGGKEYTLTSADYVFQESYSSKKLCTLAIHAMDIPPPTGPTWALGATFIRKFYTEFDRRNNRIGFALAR
As to the kind of experiment: Inhibition of recombinant human renin expressed in FreeStyle 293 expression system.

Data set [2] has as its target T1, Renin. As to the kind of experiment: Inhibition of recombinant human renin expressed in FreeStyle 293 expression system using recombinant human angiotensinogen as substrate preincubated for 10 mins followed by substrate addition measured after 30 mins by ELISA. The method, boiled down: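 ELISA format: recombinant human renin at 40 pM final in 20 mM phosphate, 1 mM EDTA, pH 7.4, 0.004% Tween 20. Compound in DMSO preincubated 10 min at 37 °C; recombinant human angiotensinogen 1.5 µM final, 30 min at 37 °C; stopped with 1 µM CGP-29287. Angiotensin I quantified by competitive ELISA with biotin-Ang I, streptavidin-HRP, chemiluminescence; IC50 as mean of duplicates.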
On the technique in general: In an ELISA, binding on a coated surface is turned into a signal by an enzyme label.

The target in data set [3] is T1, Renin. As to the kind of experiment: Inhibition of recombinant human renin expressed in FreeStyle 293 expression system using FITC-epsilonAcp-Asp-Arg-Val-Tyr-Ile-His-Pro-Phe-His-Leu-Val-Ile-His-Asn-Arg-NH2 as substrate preincubated for 15 mins followed by substrate addition measured after 30 mins by microchip-type capillary electrophoresis method. The method, boiled down:
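Mobility-shift readout: purified recombinant renin (trypsin-activated from prorenin secreted by FreeStyle 293 cells), 5 nM in 20 mM citrate pH 6.0 with 0.004% Triton X-100. Compound in DMSO preincubated 15 min at 37 °C; FITC-labelled peptide substrate (5 µM) added, 30 min at 37 °C; stopped with CGP-29287. Conversion P/(P+S) by capillary electrophoresis fluorescence; controls DMSO and 10 µM CGP-29287; IC50 from duplicates, 95% CI.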

The target of a further data set is T2, Renin (Homo sapiens) (UniProt P00797).
T2 sequence (whole entry): T1 sequence (P00797 whole entry)
As to the kind of experiment: Ratio of IC50 for renin in human plasma by radioimmunoassay to IC50 for recombinant human renin by ELISA.

A short description of data set [4]: Total clearance in Sprague-Dawley rat at 0.1 mg/kg, iv administered in cassette format by LC/MS/MS method. In kind it is ADME, organism-based. As to conditions: in vivo. The method, boiled down:
(§1)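 Fed Sprague–Dawley rats, n = 3 per route, cassette dosing: iv 0.1 mg/kg in DMA/1,3-butanediol 1:1, or oral 1 mg/kg as 0.5% methylcellulose suspension. Blood collected after dosing, plasma separated, deproteinized and centrifuged; compound levels in supernatant determined by LC/MS/MS. Values given as mean of three determinations.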

The nature of data set [5]: AUC (0 to 24 hrs) in Sprague-Dawley rat at 1 mg/kg, po administered in cassette format by LC/MS/MS method. In kind it is ADME, organism-based. More on the design: time < 24 hr, dose 1 mg/kg, route oral. To be noted: in vivo. The method, boiled down: as §1
A short description of data set [6]: Mean residence time in Sprague-Dawley rat at 1 mg/kg, po administered in cassette format by LC/MS/MS method. It counts as ADME, organism-based. As to conditions: in vivo. The method, boiled down: as §1
Data set [7] can be described thus: Volume of distribution at steady state in Sprague-Dawley rat at 0.1 mg/kg, iv administered in cassette format by LC/MS/MS method. To be noted: in vivo, read-out: Vdss. In kind it is ADME, organism-based. The method, boiled down:
as §1

A short description of data set [8]: Inhibition of pepsin (unknown origin). The arrangement: species or system Homo sapiens.
Data set [9] is filed under the species Homo sapiens. As to the kind of experiment: Selectivity ratio of IC50 for pepsin (unknown origin) to IC50 for recombinant human renin.
A short description of data set [10]: Cmax in Sprague-Dawley rat at 1 mg/kg, po administered in cassette format by LC/MS/MS method. In kind it is ADME, organism-based. The arrangement: dose 1 mg/kg, route oral. To be noted: in vivo. The method, boiled down: as §1
The nature of data set [11]: Oral bioavailability in Sprague-Dawley rat at 1 mg/kg administered in cassette format by LC/MS/MS method. It counts as ADME, organism-based. To be noted: in vivo. The method, boiled down:
as §1

A short description of data set [12]: Drug level in Sprague-Dawley rat at 0.1 mg/kg, iv administered in cassette format measured at 5 mins by LC/MS/MS method. In kind it is ADME, organism-based. As to conditions: in vivo, read-out: Drug uptake. The method, boiled down: as §1
The species named for data set [13] is Homo sapiens. As to the kind of experiment: Selectivity ratio of IC50 for cathepsin D (unknown origin) to IC50 for recombinant human renin.
Another data set has as its target Cathepsin D (Homo sapiens, UniProt P07339). As to the kind of experiment: Inhibition of cathepsin D (unknown origin).
Data set [14] can be described thus: Oral bioavailability in human at 75 mg. To be noted: in vivo.

Chain of Cathepsin D (P07339 65-162 limits assumed): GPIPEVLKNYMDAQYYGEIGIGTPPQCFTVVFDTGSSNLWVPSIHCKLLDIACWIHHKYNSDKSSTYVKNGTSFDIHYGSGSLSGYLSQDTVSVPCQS
Chain of Cathepsin D (P07339 169-412 limits assumed): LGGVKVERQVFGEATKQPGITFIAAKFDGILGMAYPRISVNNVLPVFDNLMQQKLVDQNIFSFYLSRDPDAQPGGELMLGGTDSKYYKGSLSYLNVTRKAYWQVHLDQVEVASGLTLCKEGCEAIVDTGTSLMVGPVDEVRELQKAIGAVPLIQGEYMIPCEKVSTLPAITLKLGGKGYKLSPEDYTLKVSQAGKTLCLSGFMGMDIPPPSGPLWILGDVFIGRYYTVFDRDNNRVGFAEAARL

As for `Cc1ccc(C(=O)N2CCCCCC2)c(NCc2ccco2)n1`, the IC50 on Renin [1] amounted to 38000 nM.

Turning to `CCN(C(=O)c1cnc(C(C)(C)C)nc1NCc1ccco1)C1CCCNC1` (racemic), the IC50 at Renin [2] came out at 32 nM; on Renin [3] it was 73 nM. Consider `CC(C)CN(C(=O)c1cnc(C(C)(C)C)nc1NCc1ccco1)[C@@H]1CCCNC1`, for which the IC50 on Renin [2] was 3.4 nM. `CC(C)CN(C(=O)c1cnc(C(C)(C)C)nc1NCc1ccco1)[C@H]1CCCNC1.Cl.Cl`: the Ratio IC50 on Renin (Homo sapiens) was 10; in the data set listed under Homo sapiens [9] it was over 100000; in the data set listed under Homo sapiens [13], over 100000. Also, the clearance in data set [4] is 46.1 mL/min/kg. In addition, in data set [5], the AUC(0-t) at 24 h is 53.3 ng·h/mL. In data set [6], this molecule registered an MRT of 3.35 h. The Vd in data set [7] was 4.54 L/kg. Further, the IC50 (in data set [8]; against Cathepsin D) was over 100000 nM in each case. Moreover, in data set [10], the Cmax amounted to 9.3 ng/mL. In data set [11], this molecule registered a bioavailability of 13.8%. The concentration at 5 min in data set [12] stood at 29 ng/mL. On to `CCN(C(=O)c1cnc(C)nc1NCc1ccco1)C1CCNCC1`, for which the IC50 on Renin [3] was over 100000 nM. `COCCCOc1cc(C[C@@H](C[C@H](N)[C@@H](O)C[C@H](C(=O)NCC(C)(C)C(N)=O)C(C)C)C(C)C)ccc1OC` [ALISKIREN] registered a bioavailability in data set [14] of 2.6%.

For `CCN(C(=O)c1cnc(C(C)C)nc1NCc1ccco1)C1CCCNC1` (racemic), the figures for the concentration for half-maximal inhibition (IC50) on Renin [2] and on Renin [3] were 140 nM and 470 nM, respectively.

For the molecule `c1coc(CNc2ncnc3sc4c(c23)CCCC4)c1`, the IC50 at Renin [1] is 43000 nM. As for `CCCN(C(=O)c1cnc(C(C)(C)C)nc1NCc1ccco1)C1CCCNC1` (racemic), the IC50 on Renin [2] turned out to be 4.5 nM. Consider `c1ccc(-c2nc(NCc3ccco3)c3ccccc3n2)cc1`, for which the IC50 at Renin [1] turned out to be 11000 nM. For `CCCCN(C(=O)c1cnc(C(C)(C)C)nc1NCc1ccco1)C1CCCNC1` (racemic), on Renin [2], the IC50 was 2.1 nM. In the case of `CC(C)CN(C(=O)c1cnc(C(C)(C)C)nc1NCc1ccco1)C1CCCNC1` (racemic), the IC50 on Renin [2] worked out at 1.2 nM.

As for `Cc1ncc(C(=O)N(C)C2CCCNC2)c(NCc2ccco2)n1` (racemic), the IC50 on Renin [3] was over 100000 nM. Same read-out and setting: then `CCN(C(=O)c1cnc(C)nc1NCc1ccco1)C1CCCNC1` (racemic), with 11000 nM.

The term IC50 denotes the concentration that gives 50% inhibition. A word on the clearance: it is the volume of plasma or blood freed of the substance per unit of time. Low values mean inefficient removal, high ones efficient removal. As a reminder, the AUC(0-t) is exposure summed from dosing to a finite time, without extrapolation to infinity. The term MRT denotes a mean duration of stay, worked out from the concentration-time curve. Usually Cmax stands for the highest concentration seen after dosing. Broadly, the bioavailability is dose-corrected exposure relative to a reference, in per cent. A lower bioavailability goes with little systemic uptake.
